Only some compounds are listed: those with a hit (about 11% of all), similar ones and a draw of the others.
Diaph inh CS: diaphorase inhibition or chemical oxidation counter-screen | inhibition, % at 20 µM | 190,000 tested, 0.69% active | diaphorase resazurin-to-resorufin fluorescence, NADH, 16 min; bacterial (C. kluyveri) enzyme, not human;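 active means primary screen inhibition at 20 µM above a set limit, cut at about 50% in these data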
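Assay system: diaphorase enzyme from Clostridium kluyveri. Quantity: enzyme working solution with 0.14 U/mL diaphorase. Schedule: reaction incubation of 16 min at room temperature. Technique: resorufin fluorescence, excitation 544 nm, emission 590 nm. Controls: No-NADH positive control and DMSO neutral control.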
L major viab: inhibitors of Leishmania major promastigote growth | Leishmania major promastigotes, resazurin fluorescence viability | inhibition, % at 10 µM | 200,000 tested, 9% active | AID 1063;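 further: promastigotes grown with compound for 44 hours at 28 °C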
WT yeast gro inh: growth inhibition of WT yeast, mitochondrial fusion screen | 190,000 tested, 2.1% active | mitochondrial fusion phenotypic screen, WT strain | inhibition, % at 10 µM; in the data active means inhibition above about 58%; tested in S. cerevisiae
Diaph act CS: activates diaphorase or chemically reduces, flagging diaphorase assay artifacts; 190,000 tested, 0.005% active; AID 1229; activation factor at 20 µM; Diaphorase/resazurin coupled assay, resorufin fluorescence, 16 min; stronger effect = higher value; 1 = vehicle wells, 0 = NADH-free wells;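 active means diaphorase activity raised at least twofold by the compound at 20 µM; inactive means activation factor below 2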
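Material: bacterial diaphorase enzyme (C. kluyveri); amount: enzyme 0.07 U/mL final; reagent: NADH substrate 0.114 mM plus resazurin dye 0.1 mM, final; doses: single compound dose of 20 µM, 1% DMSO final; timing: 16 min enzyme reaction, ambient temperature; measured by: fluorescence of resorufin, 544 nm excitation, 590 nm emission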
G6PDH CS: L. mesenteroides G6PDH inhibition counter-screen. AID 1020. inhibition, % at 5 µM. 200,000 tested, 0.12% active. Purified L. mesenteroides G6PDH, diaphorase/resazurin coupled fluorescence, 45 min
Of the large screens only hits and unclear results are named; the others gave an inactive call. Unless noted, no stated cut-off is given here; in the data, active means inhibition above about 50%; inactive means the rest.

COc1ccc(-n2c(NC(=O)c3ccc(Br)o3)c(C#N)c3nc4ccccc4nc32)cc1	Diaph inh CS 63.0
O=C(Nc1cccc(NC(=O)c2cccs2)c1)c1ccc2c(c1)OCCO2	none
COc1ccccc1/C=C1\CCCC2=C1Nc1nnnn1C2c1ccccc1OC (centres undefined)	L major viab 78.8
CCC(C)n1c(=S)[nH]c2c(sc3ccc([N+](=O)[O-])cc32)c1=O (centres undefined)	Diaph inh CS 62, WT yeast gro inh 68
CCNC(=S)Nc1cc(OCC)c(N2CCOCC2)cc1OCC	L major viab 64
CS(=O)(=O)N(CC(=O)Nc1cccc([N+](=O)[O-])c1)c1ccccc1	none
COc1cccc(NC(=S)N/N=C2/CCCCc3ccccc32)c1	WT yeast gro inh 65
O=C(/C=C/c1ccc(-c2ccccc2)o1)c1ccccc1	none
COc1ccc(NS(=O)(=O)c2cc(N/C(=N\S(=O)(=O)c3ccccc3)c3ccc(F)cc3)ccc2Cl)cc1	L major viab 76
Fc1ccc(NC(=S)Nc2cc(-c3ccccc3)[nH]n2)cc1Cl	none
C/C(=N\NC(=O)CNc1cccc(C)c1)c1ccc(Br)s1	L major viab 57
CCOc1ccc(S(=O)(=O)N2CCN(c3ccccc3OC)CC2)c2cccnc12	none
CCOC(=O)CCCCCN(Cc1ccccc1)S(=O)(=O)c1ccc([N+](=O)[O-])cc1	L major viab 97
CC(=O)Nc1ccc(-c2csc(Nc3ncccn3)n2)cc1	none
Cc1ccc(Cn2c(SCCN3CCCCC3)nc3c2c(=O)n(C)c(=O)n3C)cc1	L major viab 98.5
CCCCOC(=O)c1ccc(NC(=O)CSC2=Nc3ccccc3C3CC=NN23)cc1 (centres undefined)	L major viab 99
CC(C)OC(=O)c1c(NC(=O)c2cccs2)sc2c1CCCC2	none
CCOC(=O)CN1CC23C=CC(O2)C(C(=O)Nc2ccc(C(C)=O)cc2)C3C1=O (centres undefined)	none
COc1ccc(Nc2nc(S(=O)(=O)c3ccc(C)cc3)c(Cl)s2)cc1	none
COc1ccc(/C=N/n2cc(-c3ccccc3)nc2N)cc1	none
CCOc1ccc(S(=O)(=O)N(C(=O)c2ccco2)c2cc3sc(=O)oc3c3ccccc23)cc1	L major viab 97
CC1Cc2ccccc2N1C(=O)CSc1nnc2c(n1)[nH]c1ccc(F)cc12 (centres undefined)	none
CC(=O)OCCCNc1cc(SCc2ccco2)c2nonc2c1[N+](=O)[O-]	Diaph inh CS 87, L major viab 51
CC(=O)c1ccc(NC(=O)c2ccc3nc(-c4ccco4)c(-c4ccco4)nc3c2)cc1	Diaph inh CS 54.7
NCCCC[C@H]1CNC(=S)N1CCc1cccc(F)c1	none
CC(CSc1nc2ccccc2s1)Cn1c(N2CCCC2)nc2c1c(=O)[nH]c(=O)n2C (centres undefined)	L major viab 52
COc1ccc(N=C2SC(C(=O)Nc3ccc(OC)cc3)CC(=O)N2CCN2CCOCC2)cc1 (centres undefined)	L major viab 58
O=C(Nc1cccn(Cc2ccc(F)cc2)c1=O)NC1CCCCC1	L major viab 83.3
Cc1cc(C)c2nc(NCCCNC(=S)NCCCN(C)C)c(C#N)cc2c1	L major viab 101
CCn1cc(C(=O)Nc2cccc(NC(C)=O)c2)c2cc(OC)c(OC)cc2c1=O	none
Cc1cc(C(=O)N/N=C/c2cc([N+](=O)[O-])ccc2O)c2ccccc2n1	none
COc1cc(-c2nnc(CSc3nnc(N)s3)o2)cc(OC)c1OC	none
Cc1ccc(-n2c(=O)c3c(n4cnnc24)-c2ccccc2CC32CCCCC2)cc1	L major viab 96
CCOc1cc(C(N)=O)cc(Br)c1OCc1ccccc1	L major viab 100
CCN(CC)S(=O)(=O)c1cc(Br)ccc1OC	none
Cc1ccc2c(c1)c(N=O)c(O)n2Cc1ccc(Cl)cc1	WT yeast gro inh 73.9
